Compound activity from PubChem.
Shown is part of a subset that was picked to be rich in hits.
H69AR growth 86K = growth inhibitors of human H69AR lung tumor cells; H69AR lung tumor viability, ATP luminescence, 72 h; active compounds read low; 85,000 compounds, 6% hits; viability, % at 10 µM;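 active = viability at or below 40%; inactive = viability above 40%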;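 also: multidrug resistant small cell line overexpressing MRP-1 efflux transporter; 100% = mean luminescence of untreated control wells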
HCT116 PTEN-null = PTEN-deleted cell growth suppression | viability, % at 10 µM | 140,000 compounds, 1.2% hits | HCT116 PTEN-null viability, CellTiter-Glo, 60 h; active compounds read low;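 active = viability at or below a set limit, 4 SD under the median of all tested compounds, cut at about 3.7% in these data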;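 also: PTEN knockout HCT116 line with beta catenin targeted HCT116 as companion control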
HUVEC prolif 384 = inhibitors of human endothelial cell proliferation; HUVEC proliferation, CellTiter-Glo luminescence, 72 h; active compounds read low; viability, % at 10 µM (by protocol); 86,000 compounds, 1.1% hits; AID 648;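 active = viability at or below 30%; inactive = viability above 30%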;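 also: 100% = median luminescence of DMSO-only cell control wells on each plate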
bCat KO growth = beta-catenin-lacking colon tumor cell growth suppression; HCT116 beta-catenin knockout viability, CellTiter-Glo, 60 h; active compounds read low; viability, % at 10 µM; 140,000 compounds, 1.5% hits; AID 818;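 active = viability at or under a set limit, the compound median less 4 SD, cut at about 6% in these data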;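 also: 0% = Hyamine 1622 control at 20 µM and 100% = untreated cell control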
Lung fibro prol = blocks proliferation of human lung fibroblasts; LL 47 human lung fibroblast viability, ATP luminescence; active compounds read low; viability, % at 10 µM; 85,000 compounds, 1.1% hits;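 active = viability at or below 50% in the single dose screen; inactive = viability above 50%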;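 also: compound exposure lasted 72 h before the ATP readout; 100% = median luminescence of untreated cell-only wells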
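Test system: LL 47 human lung fibroblasts; Quantity: 1,150 cells/well; Buffer or medium: IMEM plus 15% FBS; Dosing: tenfold compound dosing solution, DMSO at 0.1%; Timing: overnight cell rest, 72 h compound treatment at 37 °C; Detection: ATP-based CellTiter-Glo luminescent readout; Read-out basis: viability percentage against median untreated-cell control; Controls: cell-only wells, no compound.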
Starred values were filed as active, the others as inactive.

What do the screens show for `CC(C)(CNC(=S)NCCc1ccccc1)CNC(=S)NCCc1ccccc1`?
HCT116 PTEN-null: 21; bCat KO growth: 24

How did CC(=O)c1sc(N2C(=O)c3oc4ccccc4c(=O)c3C2c2ccc(C)o2)nc1C (stereo not drawn) do in these assays?
H69AR growth 86K: 9.4*; HUVEC prolif 384: 101; Lung fibro prol: 87

What do the screens show for `CCCCc1nc2ccccc2c(=O)n1NC(=O)c1c(O)c2c(n(CC(C)C)c1=O)CCCC2`?
H69AR growth 86K: 9.7*; HCT116 PTEN-null: 44; HUVEC prolif 384: 113; bCat KO growth: 42; Lung fibro prol: 76

What do the screens show for `Cc1ccccc1Cn1c(=N)n(CC(=O)c2ccc([N+](=O)[O-])cc2)c2ccccc21`?
HCT116 PTEN-null: 1.4*; bCat KO growth: 1.9*

What do the screens show for `CS(=O)(=O)N(Cc1ccccc1Cl)c1ccc(C(=O)NCc2ccccn2)cc1`?
HCT116 PTEN-null: 97; bCat KO growth: 92

How did Cn1nc(C(=O)N2CCN(S(=O)(=O)/C=C/c3ccccc3)CC2)c2ccccc2c1=O do in these assays?
HCT116 PTEN-null: 82; bCat KO growth: 88

How did CCOc1ccc(N(CC(=O)NC2CCCC2)C(=O)CSc2nnc(COc3ccccc3)o2)cc1 do in these assays?
HCT116 PTEN-null: 75; bCat KO growth: 74

What do the screens show for `O=C(O)c1ccccc1SC1CC(=O)N(C2CCCCC2)C1=O` (stereo not drawn)?
H69AR growth 86K: 36*; HCT116 PTEN-null: 82; HUVEC prolif 384: 95; bCat KO growth: 82; Lung fibro prol: 98

How did CC(C)C(=O)N=C1SC2CS(=O)(=O)CC2N1Cc1ccccc1 (stereo not drawn) do in these assays?
HCT116 PTEN-null: 96; bCat KO growth: 99

Results for Cc1cccc(N=C2NN=C(c3c(C)[nH]c4ccccc34)CS2)c1 ?
HCT116 PTEN-null: 4; bCat KO growth: 2.7*

Results for N#C/C(=C\c1ccc(Sc2ccc(Cl)cc2)o1)c1nc2ccccc2[nH]1 ?
HCT116 PTEN-null: 34; bCat KO growth: 53

Results for O=C(c1ccco1)N1CCN=C1SCc1ccc(F)cc1 ?
H69AR growth 86K: 106; HCT116 PTEN-null: 108; HUVEC prolif 384: 102; bCat KO growth: 115; Lung fibro prol: 107

How did NC(=O)c1c(NC(=O)c2ccccc2)sc2c1CCc1ccccc1-2 do in these assays?
H69AR growth 86K: 26*; HCT116 PTEN-null: 58; HUVEC prolif 384: 80; bCat KO growth: 80; Lung fibro prol: 68

How did CC(N)c1ccc(Cl)cc1Cl (stereo not drawn) do in these assays?
HCT116 PTEN-null: 87; bCat KO growth: 89

Results for O=[n+]1cc(-c2ccc(Cl)cc2)n([O-])c2c1CCCCC2 ?
HCT116 PTEN-null: 97; bCat KO growth: 93

Results for CCc1c(C)c(C#N)c2nc3ccccc3n2c1-n1nc(C)cc1C ?
H69AR growth 86K: 62; HCT116 PTEN-null: 88; HUVEC prolif 384: 114; bCat KO growth: 86; Lung fibro prol: 95

Results for C=CCSc1cc(C)nc2c(-c3ccc(Cl)cc3)c(C)nn12 ?
H69AR growth 86K: 36*; HCT116 PTEN-null: 88; HUVEC prolif 384: 90; bCat KO growth: 89; Lung fibro prol: 97

What do the screens show for `Nc1c(C(O)(C(F)(F)F)C(F)(F)F)cc(C(O)(C(F)(F)F)C(F)(F)F)c2ccccc12`?
H69AR growth 86K: 25*; HCT116 PTEN-null: 21; HUVEC prolif 384: 70; bCat KO growth: 20; Lung fibro prol: 70

How did COc1ccc2c3c(cccc13)NN=C2C do in these assays?
H69AR growth 86K: 26*; HUVEC prolif 384: 3.0*; Lung fibro prol: 26*

Results for Cc1ccc(NC(=O)CSc2nnc(-c3ccc(S(=O)(=O)N4CCCC4)cc3)o2)cc1C ?
H69AR growth 86K: 32*; HCT116 PTEN-null: 89; HUVEC prolif 384: 53; bCat KO growth: 101; Lung fibro prol: 92

Results for COc1ccccc1-n1cnc(N)c1C(C)=O ?
H69AR growth 86K: 88; HCT116 PTEN-null: 103; HUVEC prolif 384: 96; bCat KO growth: 113; Lung fibro prol: 98

How did COc1ccc(-n2nnnc2SCC(=O)Nc2ccc3c(c2)OCCO3)cc1OC do in these assays?
H69AR growth 86K: 21*; HCT116 PTEN-null: 87; HUVEC prolif 384: 91; bCat KO growth: 77; Lung fibro prol: 99

What do the screens show for `CC(=O)OCCCNc1cc(SCc2ccco2)c2nonc2c1[N+](=O)[O-]`?
HCT116 PTEN-null: 3.5*; bCat KO growth: 2.3*

What do the screens show for `COc1cccc(-c2nc(-c3ccc(NC(=O)Cc4ccccc4OC)cc3)no2)c1`?
H69AR growth 86K: 107; HCT116 PTEN-null: 72; HUVEC prolif 384: 101; bCat KO growth: 85; Lung fibro prol: 97

What do the screens show for `O=C(N/N=C/C1C(c2ccccc2)C1(Cl)Cl)c1cccc(Cl)c1` (stereo not drawn)?
HCT116 PTEN-null: 60; bCat KO growth: 55

How did CC(=O)N1CCN(c2ccc(NC(=O)c3ccc(C(C)(C)C)cc3)cc2)CC1 do in these assays?
H69AR growth 86K: 34*; HCT116 PTEN-null: 6; HUVEC prolif 384: 51; bCat KO growth: 5.9*; Lung fibro prol: 97

Results for COc1cc(N=c2c([N+](=O)[O-])nn(-c3ccc4c(c3)OCCO4)n2O)cc(OC)c1 ?
HCT116 PTEN-null: 0.3*; bCat KO growth: 0.8*

Results for Cc1cc(Nc2nc3ccccc3nc2Cl)n(-c2ccccc2C)n1 ?
H69AR growth 86K: 17*; HCT116 PTEN-null: 61; HUVEC prolif 384: 109; bCat KO growth: 58; Lung fibro prol: 92

How did Cc1[nH]c2ccccc2c1/C=N/NC(=O)C1CC1(c1ccccc1)c1ccccc1 (stereo not drawn) do in these assays?
HCT116 PTEN-null: 3.4*; bCat KO growth: 2.7*

Results for CCCc1cc(C(=O)Cc2ccc(F)cc2)c(O)cc1O ?
H69AR growth 86K: 15*; HCT116 PTEN-null: 103; HUVEC prolif 384: 32; bCat KO growth: 96; Lung fibro prol: 100

How did COc1ccc(-c2nnc(NC(=O)c3cc(Cl)ccc3Cl)o2)cc1 do in these assays?
H69AR growth 86K: 30*; HCT116 PTEN-null: 22; HUVEC prolif 384: 50; bCat KO growth: 29; Lung fibro prol: 76

How did Cc1cc(NC2CCCCC2)nc(NCc2ccccc2)n1 do in these assays?
HCT116 PTEN-null: 3.2*; bCat KO growth: 2.6*

What do the screens show for `CCOc1cc(OCC)cc(C(=O)Nc2cccc(C(C)=O)c2)c1`?
HCT116 PTEN-null: 100; bCat KO growth: 96

How did COc1ccc(Cn2c(-c3ccc(Br)cc3)c[n+]3ccccc23)cc1 do in these assays?
HCT116 PTEN-null: 19; bCat KO growth: 18

What do the screens show for `CC(=O)Nc1ccc(S(=O)(=O)Oc2ccc(C=O)cc2)cc1`?
HCT116 PTEN-null: 91; bCat KO growth: 95

What do the screens show for `O=C(CSc1cn(CCNC(=O)c2ccc3ccccc3c2)c2ccccc12)NCc1ccco1`?
H69AR growth 86K: 9.6*; HCT116 PTEN-null: 59; HUVEC prolif 384: 62; bCat KO growth: 62; Lung fibro prol: 98
